Experimental data published in ChEMBL document CHEMBL4706503, “A novel pipeline of 2-(benzenesulfonamide)-N-(4-hydroxyphenyl) acetamide analgesics that lack hepatotoxicity and retain antipyresis” (Eur J Med Chem, 2020).
Calls of active or inactive are those of the source. No cut-off for these calls is given here.

What was measured:
[1] = Hepatotoxicity in CD1 mouse assessed as increase in apoptotic nuclei at 600 mg/kg, po measured after 12 hrs by TUNEL staining; type: toxicity, organism-based; conditions: in vivo
Method in brief: (§1)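 At 12 h, mice under 5% isoflurane were exsanguinated with saline and perfusion-fixed with 10% NBF; livers fixed 24 h, moved to 80% EtOH, paraffin-embedded and sectioned. Stains: H&E (100x), nitrotyrosine, ZO-1 (200x; 3D stacks at 1000x), TUNEL (200x).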

[2] = Renal toxicity in CD1 mouse assessed as increase in serum creatinine level at 600 mg/kg, po measured after 12 hrs; type: organism-based; conditions: in vivo
Method in brief: (§2)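 Male CD1 mice fasted 15 h, given 600 mg/kg po, then fed ad libitum for 12 h. Whole blood taken by transcardial perfusion under 5% isoflurane, without anticoagulant, clotted 0.5 h at 25 °C, spun 1000 g 5 min at 4 °C. Serum stored at −80 °C, then assayed with commercial kits. n = 5 mice per compound; vehicle 0.9% NaCl.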

CYP2E1 = CYP2E1 (Homo sapiens, UniProt P05181); assay: Inhibition of CYP2E1 (unknown origin) in baculosomes preincubated for 20 mins followed by addition of CYP enzyme-specific substrate and NADP+ and measured after 30 mins by fluorescence based analysis relative to control
CYP2E1, sequence (P05181 whole entry): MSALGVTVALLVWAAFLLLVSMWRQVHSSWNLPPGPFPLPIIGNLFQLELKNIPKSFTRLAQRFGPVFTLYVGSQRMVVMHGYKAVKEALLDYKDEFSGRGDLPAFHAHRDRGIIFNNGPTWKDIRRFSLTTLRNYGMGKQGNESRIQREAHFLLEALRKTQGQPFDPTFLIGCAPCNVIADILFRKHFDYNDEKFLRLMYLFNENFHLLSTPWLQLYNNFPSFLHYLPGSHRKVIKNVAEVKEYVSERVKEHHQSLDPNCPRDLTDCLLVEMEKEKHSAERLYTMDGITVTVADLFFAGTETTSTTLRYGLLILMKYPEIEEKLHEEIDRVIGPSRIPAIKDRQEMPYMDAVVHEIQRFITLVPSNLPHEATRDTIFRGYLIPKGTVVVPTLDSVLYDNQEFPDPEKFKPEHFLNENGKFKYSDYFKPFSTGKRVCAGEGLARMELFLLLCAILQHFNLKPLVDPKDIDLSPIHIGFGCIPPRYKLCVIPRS

[3] = Hepatotoxicity in CD1 mouse assessed as increase in serum alkaline phosphatase level at 600 mg/kg, po measured after 12 hrs; type: toxicity, organism-based; conditions: in vivo; method in brief: as §2
[4] = Hepatotoxicity in CD1 mouse assessed as increase in nitrotyrosine formation in liver at 600 mg/kg, po measured after 12 hrs by nitrotyrosine immunostaining based optical microscopy; conditions: in vivo
Cytochrome P450 2D6 = Cytochrome P450 2D6 (Homo sapiens, UniProt P10635); assay: Inhibition of CYP2D6 (unknown origin) in baculosomes preincubated for 20 mins followed by addition of CYP enzyme-specific substrate and NADP+ and measured after 30 mins by fluorescence based analysis; type: ADME
Cytochrome P450 2D6, sequence (P10635 whole entry): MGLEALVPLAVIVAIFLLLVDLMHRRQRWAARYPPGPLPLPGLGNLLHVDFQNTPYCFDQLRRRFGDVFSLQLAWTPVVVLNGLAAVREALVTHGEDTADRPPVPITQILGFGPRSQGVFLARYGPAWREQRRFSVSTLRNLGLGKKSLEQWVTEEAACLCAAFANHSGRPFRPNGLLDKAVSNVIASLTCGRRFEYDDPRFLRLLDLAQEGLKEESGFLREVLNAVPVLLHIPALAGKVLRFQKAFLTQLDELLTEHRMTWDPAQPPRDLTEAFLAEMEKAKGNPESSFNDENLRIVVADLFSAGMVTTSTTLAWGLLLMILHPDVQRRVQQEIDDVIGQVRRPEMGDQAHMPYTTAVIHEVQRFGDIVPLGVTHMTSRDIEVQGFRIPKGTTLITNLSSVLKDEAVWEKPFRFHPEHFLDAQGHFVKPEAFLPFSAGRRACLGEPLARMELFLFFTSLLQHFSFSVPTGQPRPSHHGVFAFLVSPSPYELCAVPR
Method in brief: (§3)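 Vivid fluorogenic screen: each compound was premixed with CYP baculosomes and a regeneration system (glucose-6-phosphate plus G6P dehydrogenase) for 20 min at room temperature. Isozyme-specific substrate and NADP+ were then added for 30 min at room temperature. Reaction stopped with 0.5 M Tris base; metabolite fluorescence read. IC50 taken from 10-point titration curves.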

Cytochrome P450 3A4 = Cytochrome P450 3A4 (Homo sapiens, UniProt P08684); assay: Inhibition of CYP3A4 (unknown origin) in baculosomes preincubated for 20 mins followed by addition of CYP enzyme-specific substrate and NADP+ and measured after 30 mins by fluorescence based analysis; type: ADME; method in brief: as §3
Cytochrome P450 3A4, sequence (P08684 whole entry): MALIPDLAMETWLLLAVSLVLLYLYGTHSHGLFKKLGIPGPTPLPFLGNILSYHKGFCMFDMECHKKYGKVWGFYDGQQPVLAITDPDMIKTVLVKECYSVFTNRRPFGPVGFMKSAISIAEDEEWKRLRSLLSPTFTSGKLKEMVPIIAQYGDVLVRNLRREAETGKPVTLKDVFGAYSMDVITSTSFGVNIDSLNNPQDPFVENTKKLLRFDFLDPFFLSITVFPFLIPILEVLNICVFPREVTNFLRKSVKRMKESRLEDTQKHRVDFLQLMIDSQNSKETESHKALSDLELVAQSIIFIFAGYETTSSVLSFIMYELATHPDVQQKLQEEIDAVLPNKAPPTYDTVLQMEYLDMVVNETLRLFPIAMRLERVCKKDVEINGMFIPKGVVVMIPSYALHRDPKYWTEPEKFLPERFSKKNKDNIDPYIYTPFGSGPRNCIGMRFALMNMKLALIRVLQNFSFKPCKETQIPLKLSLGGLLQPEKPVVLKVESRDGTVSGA

HepaRG [5] = assay: Hepatotoxicity in human HepaRG cells assessed as increase in lactate dehydrogenase release at 50 to 5000 uM […]; type: toxicity, cell-based; conditions: dose 50-5000 µM
[6] = Hepatotoxicity in CD1 mouse assessed as loss of chicken wire hepatic tight junctions at 600 mg/kg, po measured after 12 hrs by ZO-1 staining based optical microscopy; type: toxicity, organism-based; conditions: in vivo; method in brief: as §1
[7] = Hepatotoxicity in CD1 mouse assessed as liver architecture at 600 mg/kg, po measured after 12 hrs by hematoxylin and eosin staining based optical microscopy; type: toxicity, organism-based; conditions: in vivo; method in brief: as §1
[8] = Hepatotoxicity in CD1 mouse assessed as increase in serum alanine aminotransferase level at 600 mg/kg, po measured after 12 hrs; type: toxicity, organism-based; conditions: in vivo; method in brief: as §2
Hepatocyte = assay: Hepatotoxicity in primary human hepatocytes assessed as increase in lactate dehydrogenase release at 500 to 1000 uM measured after 3 to 12 hrs by fluorescence based analysis
[9] = Drug metabolism in CD1 mouse serum assessed as NAPQI formation at 600 mg/kg, ip measured after 12 hrs by LC-MS/MS analysis; type: ADME, organism-based; conditions: in vivo
Method in brief: (§4)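 Male CD1 mice dosed at 600 mg/kg (ip or po). Serum extracted twice with 3 vol ethyl acetate on ice (30 min, 3000 g spin), dried under N2, redissolved in 1:1 MeOH:H2O. LC-MS/MS in positive electrospray MRM mode monitoring m/z 150.3→108.1, identity checked against spiked NAPQI standard retention time (5.1 min).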

[10] = Hepatotoxicity in CD1 mouse assessed as increase in serum aspartate aminotransferase level at 600 mg/kg, po measured after 12 hrs; type: toxicity, organism-based; conditions: in vivo; method in brief: as §2
CYP3A4 = CYP3A4 (Homo sapiens, UniProt P08684); assay: Inhibition of CYP3A4 (unknown origin) in baculosomes preincubated for 20 mins followed by addition of CYP enzyme-specific substrate and NADP+ and measured after 30 mins by fluorescence based analysis relative to control
CYP3A4, sequence (P08684 whole entry): as above

Rattus norvegicus = assay: Analgesic activity in ip dosed complete freund's adjuvant-induced Sprague Dawley rat model of hyperalgesia assessed as inhibition of inflammatory pain measured after 30 mins by von Frey analgesimetric method; type: functional; conditions: 0.5 h
Mus musculus [11] = assay: Antipyretic activity against Baker's yeast-induced hyperthermia model in CD1 mouse at 80 mg/kg, po at 2 hrs post-injection by thermometer based analysis; type: functional, organism-based
Method in brief: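 Male CD1 mice fasted overnight (15 h); baseline rectal temperature taken, then ip pyrogen (15% baker's yeast, 0.1 mL/kg). Rectal temperature read 4 h later; only febrile animals used, grouped by equal mean temperature. Drug or 0.9% NaCl given po at 80 mg/kg; rectal temperature recorded 2 h later; fall compared with 4 h fever value. Mean ± SEM, n = 10; one-way ANOVA with Sidak post-hoc.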

Mus musculus [12] = assay: Analgesic activity in po dosed CD1 mouse assessed as inhibition of acetic acid-induced abdominal writhing treated with acetic acid 25 mins post drug administration and measured after 5 mins for 10 mins; type: functional; conditions: 40 min
Method in brief: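 Male CD1 mice fasted 15 h; drug suspended in 0.9% NaCl with ≤10% DMSO given po at 5, 10, 20, 40, 80 mg/kg. 0.4% acetic acid 10 mL/kg ip 25 min later; writhes counted 10 min starting 5 min after acid. Compared to vehicle; mean ± SEM, n > 15 per group; ED50 from dose-response curves.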

[13] = Drug metabolism in CD1 mouse serum assessed as NAPQI formation at 600 mg/kg, po measured after 12 hrs by LC-MS/MS analysis; type: ADME, organism-based; conditions: in vivo; method in brief: as §4
[14] = Toxicity in CD1 mouse assessed as animal survival rate at 600 mg/kg, ip measured for every 4 hrs upto 48 hrs by Kaplan-Meier plot analysis; type: organism-based; conditions: in vivo
Method in brief: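 Male CD1 mice, four groups of n = 20, given 600 mg/kg ip or 0.9% NaCl vehicle; live animals counted every 4 h for 48 h; Kaplan-Meier survival curves plotted.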

HepaRG [15] = assay: Hepatotoxicity in human HepaRG cells assessed as decrease in GSH level at 50 to 5000 uM measured after 6 to 24 hrs by Thiol tracker violet dye based fluorescence analysis; type: toxicity, cell-based; conditions: dose lower 50 µM, time lower 6 hrs, dose upper 5000 µM, time upper 24 hrs
Method in brief: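 HepaRG cells (80% confluent, serum-starved 6–8 h) exposed to 50, 100, 1000 or 5000 μM for 6, 12 or 24 h. Medium then removed and cells rinsed with D-PBS-conditioned medium. Cells were stained 30 min with ThiolTracker Violet; fluorescence read at ex 404/em 526 nm and reported as RFU for cellular GSH.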

[16] = Hepatotoxicity in CD1 mouse assessed as centrilobular hepatic hemorrhagic necrosis at 600 mg/kg, po measured after 12 hrs by hematoxylin and eosin staining based optical microscopy; type: toxicity, organism-based; conditions: in vivo; method in brief: as §1

Structure (SMILES) | Activity [2] | Activity [3] | Activity [8] | Activity (Hepatocyte) | Activity [10] | other results
O=C(CNS(=O)(=O)c1ccccc1C(=O)NCCc1ccc(O)c(O)c1)Nc1ccc(O)cc1 | Non-Toxic | Non-Toxic | Non-Toxic | Non-Toxic | Non-Toxic | Activity [1]: Non-Toxic; inhibition at 0.5 h (CYP2E1): 25%; Activity [4]: Non-Toxic; IC50 (Cytochrome P450 2D6): > 10 µM; IC50 (Cytochrome P450 3A4): 4.82 µM; Activity (HepaRG [5]): Non-Toxic; Activity [6]: Non-Toxic; Activity [7]: Non-Toxic; Drug metabolism [9]: Metabolite_Notdetected; inhibition at 0.5 h (CYP3A4): 25%; ED50 (Rattus norvegicus): 177 µmol/kg; Activity (Mus musculus [11]): Active; ED50 (Mus musculus [12]): 14.7 µmol/kg; Drug metabolism [13]: Metabolite_Notdetected; survival at 48 h [14]: 100%; Activity (HepaRG [15]): Non-Toxic
CN(C)C(=O)c1ccccc1S(=O)(=O)NCC(=O)Nc1ccc(O)cc1 | Non-Toxic | Non-Toxic | Non-Toxic | Toxic | Non-Toxic | –
O=C(CNS(=O)(=O)c1ccccc1C(=O)NCc1cccc(Cl)c1)Nc1ccc(O)cc1 | Non-Toxic | Non-Toxic | Non-Toxic | Toxic | Non-Toxic | –
CC(=O)Nc1ccc(O)cc1 [ACETAMINOPHEN] | Toxic | Toxic | Toxic | – | Toxic | Activity [1]: Toxic; Activity [16]: Toxic; Activity [4]: Toxic; IC50 (Cytochrome P450 2D6): > 10 µM; Activity (HepaRG [5]): Toxic; Activity [6]: Toxic; Drug metabolism [9]: Metabolite_Detected; ED50 (Rattus norvegicus): 245 µmol/kg; Activity (Mus musculus [11]): Active; ED50 (Mus musculus [12]): 68.6 µmol/kg; Drug metabolism [13]: Metabolite_Detected; Activity (HepaRG [15]): Toxic
O=C(CNS(=O)(=O)c1ccccc1C(=O)NCc1ccccn1)Nc1ccc(O)cc1 | Non-Toxic | Non-Toxic | Non-Toxic | Toxic | Non-Toxic | –
CNC(=O)c1ccccc1S(=O)(=O)NCC(=O)Nc1ccc(O)cc1 | Non-Toxic | Non-Toxic | Non-Toxic | Non-Toxic | Non-Toxic | Activity [1]: Non-Toxic; Activity [4]: Non-Toxic; IC50 (Cytochrome P450 2D6): > 10 µM; IC50 (Cytochrome P450 3A4): > 10 µM; Activity (HepaRG [5]): Non-Toxic; Activity [6]: Non-Toxic; Activity [7]: Non-Toxic; Drug metabolism [9]: Metabolite_Notdetected; ED50 (Rattus norvegicus): 198 µmol/kg; Activity (Mus musculus [11]): Active; ED50 (Mus musculus [12]): 45.2 µmol/kg; Drug metabolism [13]: Metabolite_Notdetected; survival at 48 h [14]: 100%; Activity (HepaRG [15]): Non-Toxic
O=C(CNS(=O)(=O)c1ccccc1C(=O)NCc1ccccc1)Nc1ccc(O)cc1 | – | – | – | Toxic | – | –
O=C(CNS(=O)(=O)c1ccccc1C(=O)NC1CCCC1)Nc1ccc(O)cc1 | Non-Toxic | Non-Toxic | Non-Toxic | Toxic | Non-Toxic | –
O=C(CNS(=O)(=O)c1ccccc1C(=O)NCCc1ccccc1)Nc1ccc(O)cc1 | – | – | – | Toxic | – | –
O=C(CNS(=O)(=O)c1ccccc1C(=O)NCc1ccc(Cl)c(Cl)c1)Nc1ccc(O)cc1 | Non-Toxic | Non-Toxic | Non-Toxic | Non-Toxic | Non-Toxic | –
CCCCNC(=O)c1ccccc1S(=O)(=O)NCC(=O)Nc1ccc(O)cc1 | Non-Toxic | Non-Toxic | Non-Toxic | Toxic | Non-Toxic | –
CC(C)NC(=O)c1ccccc1S(=O)(=O)NCC(=O)Nc1ccc(O)cc1 | – | – | – | Toxic | – | –
NC(=O)c1ccccc1S(=O)(=O)NCC(=O)Nc1ccc(O)cc1 | – | – | – | Toxic | – | –
O=C(CNS(=O)(=O)c1ccccc1C(=O)N1CCN(Cc2ccccc2)CC1)Nc1ccc(O)cc1 | – | – | – | Toxic | – | –
Cc1ccc(CNC(=O)c2ccccc2S(=O)(=O)NCC(=O)Nc2ccc(O)cc2)cc1 | Non-Toxic | Non-Toxic | Non-Toxic | Toxic | Non-Toxic | –
CC(C)CNC(=O)c1ccccc1S(=O)(=O)NCC(=O)Nc1ccc(O)cc1 | Non-Toxic | Non-Toxic | Non-Toxic | Toxic | Non-Toxic | –
O=C(CNS(=O)(=O)c1ccccc1C(=O)NCc1ccc([N+](=O)[O-])cc1)Nc1ccc(O)cc1 | Non-Toxic | Non-Toxic | Non-Toxic | Non-Toxic | Non-Toxic | –
O=C(CNS(=O)(=O)c1ccccc1C(=O)N1CCOCC1)Nc1ccc(O)cc1 | – | – | – | Non-Toxic | – | –
COc1ccc(CNC(=O)c2ccccc2S(=O)(=O)NCC(=O)Nc2ccc(O)cc2)cc1 | Non-Toxic | Non-Toxic | Non-Toxic | Toxic | Non-Toxic | –
O=C(CNS(=O)(=O)c1ccccc1C(=O)NCCN1CCCC1)Nc1ccc(O)cc1 | Non-Toxic | Non-Toxic | Non-Toxic | Non-Toxic | Non-Toxic | –
